Measured values: ChEMBL document CHEMBL3526151, “Reversible disulfide formation of the glutamate carboxypeptidase II inhibitor E2072 results in prolonged systemic exposures in vivo” (Drug Metab Dispos, 2012)

Tests used:
[1] = Apparent volume of distribution in Sprague-Dawley rat at 0.1 mg/kg, po administered via gavage measured under fasted conditions by LC-MS/MS analysis; type: ADME, organism-based; design: dose 0.1 mg/kg, route oral; settings: in vivo
Summary of the method: (§1)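 Fasted male Sprague-Dawley rats (280–330 g) received 0.1, 1, 10 or 30 mg/kg by oral gavage in 50 mM HEPES buffered saline, pH 7.4. Blood drawn at 0.25–24 h into heparin/NEM tubes; plasma analyzed by LC-MS/MS. Cmax taken as observed. AUC by linear trapezoidal rule with extrapolation by λz. Cl/F and Vd/F reported. Mean ± S.D., n = 4–9.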

[2] = Half life in Sprague-Dawley rat at 1 mg/kg, po administered via gavage measured under fasted conditions by LC-MS/MS analysis; type: ADME, organism-based; design: dose 1 mg/kg, route oral; settings: in vivo
[3] = Half life in Sprague-Dawley rat at 10 mg/kg, iv administered as bolus injection measured under fasted conditions by LC-MS/MS analysis; type: ADME, organism-based; design: dose 10 mg/kg, route intravenous; settings: in vivo
[4] = Phase 2 metabolic stability in rat liver microsomes assessed as compound remaining at 10 uM measured for 1 hr by LC-MS/MS analysis in absence of cofactors; type: ADME; settings: read-out: Stability
Summary of the method: (§2)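 Glucuronidation in liver microsomes of the named species, 0.5 mg/ml protein, compound at 10 μM final, in 50 mM Tris-HCl pH 7.5 with 8 mM MgCl2 and 25 μg/ml alamethicin. Preincubated at 37°C, then started with 2 mM UDPGA (final); cofactor-free controls run alongside. Duplicate reactions, sampled up to 1 h, quenched with cold acetonitrile plus internal standard; disappearance followed by LC-MS/MS.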

[5] = Clearance in Sprague-Dawley rat at 0.1 mg/kg, iv administered as bolus injection measured under fasted conditions by LC-MS/MS analysis; type: ADME, organism-based; design: dose 0.1 mg/kg, route intravenous; settings: in vivo
Summary of the method: (§3)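 Male Sprague-Dawley rats (280–330 g), jugular vein cannulated, fasted overnight until 4 h post-dose. Single tail-vein bolus of 0.1, 1, 10 or 30 mg/kg in 50 mM HEPES buffered saline, pH 7.4. Blood drawn 0–24 h into heparin tubes containing NEM. Plasma quantified by LC-MS/MS after NEM derivatization. Noncompartmental analysis: AUClast by linear trapezoidal rule, Cl = dose/AUC0-∞. Mean ± S.D., n = 4–9.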

[6] = AUC(0 to infinity) in Sprague-Dawley rat at 1 mg/kg, iv administered as bolus injection measured under fasted conditions by LC-MS/MS analysis; type: ADME, organism-based; design: time infinity, dose 1 mg/kg, route intravenous; settings: plasma; summary of the method: as §3
[7] = AUC(0 to infinity) in Sprague-Dawley rat at 0.1 mg/kg, iv administered as bolus injection measured under fasted conditions by LC-MS/MS analysis; type: ADME, organism-based; design: time infinity, dose 0.1 mg/kg, route intravenous; settings: plasma; summary of the method: as §3
[8] = Phase 2 metabolic stability in mouse liver microsomes assessed as compound remaining at 10 uM measured for 1 hr by LC-MS/MS analysis in absence of cofactors; type: ADME; settings: read-out: Stability; summary of the method: as §2
[9] = AUC(0 to last) in Sprague-Dawley rat at 1 mg/kg, po administered via gavage measured under fasted conditions by LC-MS/MS analysis; type: ADME, organism-based; design: time 0 - last, dose 1 mg/kg, route oral; settings: plasma; summary of the method: as §1
[10] = AUC(0 to infinity) in Sprague-Dawley rat at 1 mg/kg, po administered via gavage measured under fasted conditions by LC-MS/MS analysis; type: ADME, organism-based; design: time infinity, dose 1 mg/kg, route oral; settings: plasma; summary of the method: as §1
[11] = Phase 2 metabolic stability in dog liver microsomes assessed as compound remaining at 10 uM measured for 1 hr by LC-MS/MS analysis in absence of cofactors; type: ADME, Canis lupus familiaris; settings: read-out: Stability
Summary of the method: (§4)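 Cofactor-free controls were run for each microsomal incubation: 0.5 mg/ml liver microsomes with 10 µM compound, omitting cofactors, so that cofactor-independent degradation could be measured. Samples were taken up to 1 h, quenched with acetonitrile containing internal standard, and the percent remaining was determined by LC-MS/MS.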

Rattus norvegicus [12] = test: Analgesic activity in Sprague-Dawley rat chronic constriction injury model assessed as change in paw withdrawal latency at 10 mg/kg/day, po measured 7 days after drug treatment cessation (reference value: -2.68 +/-0.43 s); type: functional
[13] = AUC(0 to last) in Sprague-Dawley rat at 30 mg/kg, iv administered as bolus injection measured under fasted conditions by LC-MS/MS analysis; type: ADME, organism-based; design: time 0 - last, dose 30 mg/kg, route intravenous; settings: plasma; summary of the method: as §3
Rattus norvegicus [14] = test: Clearance in Sprague-Dawley rat at 10 mg/kg, iv administered as bolus injection measured under fasted conditions by LC-MS/MS analysis; type: ADME, organism-based; design: dose 10 mg/kg, route intravenous; settings: in vivo; summary of the method: as §3
[15] = Half life in Sprague-Dawley rat at 0.1 mg/kg, po administered via gavage measured under fasted conditions by LC-MS/MS analysis; type: ADME, organism-based; design: dose 0.1 mg/kg, route oral; settings: in vivo
[16] = AUC(0 to infinity) in Sprague-Dawley rat at 30 mg/kg, po administered via gavage measured under fasted conditions by LC-MS/MS analysis; type: ADME, organism-based; design: time infinity, dose 30 mg/kg, route oral; settings: plasma; summary of the method: as §1
[17] = Metabolic stability in Sprague-Dawley rat plasma assessed as compound remaining at 5 uM after 1 hr by LC-MS/MS analysis; type: ADME, cell-free; settings: read-out: Stability
Summary of the method: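 Compound at 5 and 10 µM was incubated at 37°C in Sprague-Dawley rat or cynomolgus monkey plasma. Aliquots taken at 0, 30 and 60 min were quenched with acetonitrile and analyzed by LC-MS/MS. Percent remaining = analyte/internal-standard area ratio at time t divided by that at time 0.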

Rattus norvegicus [18] = test: Analgesic activity in Sprague-Dawley rat chronic constriction injury model assessed as change in paw withdrawal latency at 10 mg/kg/day, po measured 11 days after drug treatment cessation (reference value: -2.77 +/-0.3 s); type: functional
[19] = Cmax in cynomolgus monkey at 5 mg/kg, iv administered as bolus injection by LC-MS/MS analysis; type: ADME, organism-based, Macaca fascicularis; design: dose 5 mg/kg, route intravenous; settings: in vivo
Summary of the method: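 Cynomolgus monkeys (n = 3) received a nominal 5 mg/kg dose in 50 mM HEPES, TCEP-treated to prevent disulfide formation. Dosing was either an IV bolus via cephalic or saphenous vein or oral. Arterial cannula blood was collected into NEM-containing heparinized tubes for up to 9 days and analyzed by LC-MS/MS. Noncompartmental analysis gave t1/2 = 0.693/λz and F% = dose-normalized mean AUCinf p.o./i.v. ×100.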

[20] = AUC(0 to last) in Sprague-Dawley rat at 10 mg/kg, po administered via gavage measured under fasted conditions by LC-MS/MS analysis; type: ADME, organism-based; design: time 0 - last, dose 10 mg/kg, route oral; settings: plasma; summary of the method: as §1
Rattus norvegicus [21] = test: AUC(0 to infinity) in Sprague-Dawley rat at 0.1 mg/kg, po administered via gavage measured under fasted conditions by LC-MS/MS analysis; type: ADME, organism-based, Plasma; design: time infinity, dose 0.1 mg/kg, route oral; settings: in vivo; summary of the method: as §1
[22] = Phase 2 metabolic stability in dog liver microsomes assessed as compound remaining at 10 uM measured for 1 hr by LC-MS/MS analysis; type: ADME, Canis lupus familiaris; settings: read-out: Stability
Summary of the method: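 For glucuronidation, compound was preincubated at 37°C in 50 mM Tris-HCl, pH 7.5, with 0.5 mg/ml liver microsomes, 8 mM MgCl2 and 25 µg/ml alamethicin. Reactions were started in duplicate with 2 mM UDPGA (final). Samples were taken up to 1 h, quenched with acetonitrile containing internal standard, and compound disappearance was measured by LC-MS/MS.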

[23] = Primary phase half life in Sprague-Dawley rat at 10 mg/kg, iv by LC-MS/MS analysis; type: ADME, organism-based; design: dose 10 mg/kg, route intravenous; settings: in vivo, read-out: alphat1/2 (converted)
[24] = Phase 1 metabolic stability in monkey liver microsomes assessed as compound remaining at 10 uM measured for 1 hr by LC-MS/MS analysis in absence of cofactors; type: ADME, Macaca mulatta; settings: rhesus monkey, read-out: Stability; summary of the method: as §4
[25] = Oral bioavailability in Sprague-Dawley rat at 30 mg/kg administered via gavage measured under fasted conditions by LC-MS/MS analysis; type: ADME, organism-based; settings: in vivo

## O=C(O)c1cccc(-c2cccc(CCS)c2C(=O)O)c1
[1]
  Vd/F: 2.98 L/kg
[2]
  half-life: 3.72 h
[3]
  half-life: 3.55 h
[4]
  remaining at 1 h, 10 µM: > 90%
[5]
  clearance: 1 mL/min/kg
[6]
  AUC(0-inf): 13000 ng·h/mL
[7]
  AUC(0-inf): 1970 ng·h/mL
[8]
  remaining at 1 h, 10 µM: > 90%
[9]
  AUC(0-t): 2610 ng·h/mL
[10]
  AUC(0-inf): 3210 ng·h/mL
[11]
  remaining at 1 h, 10 µM: > 90%
Rattus norvegicus [12]
  Time: -1.53 s
[13]
  AUC(0-t): 202000 ng·h/mL
Rattus norvegicus [14]
  CL: 4.5 mL/min/kg
[15]
  half-life: 9.33 h
[16]
  AUC(0-inf): 76600 ng·h/mL
[17]
  remaining at 1 h, 5 µM: 55%
Rattus norvegicus [18]
  Time: -1.9 s
[19]
  Cmax: 68 µg/mL
[20]
  AUC(0-t): 33400 ng·h/mL
Rattus norvegicus [21]
  AUC: 605 ng·h/mL
[22]
  remaining at 1 h, 10 µM: > 90%
[23]
  half-life: 0.87 h
[24]
  remaining at 1 h, 10 µM: > 90%
[25]
  bioavailability: 37.5%
